Screening results as filed in PubChem BioAssay.
A selection: hits, their analogues and other compounds. The true share with any hit is near 4.6%.
CHO parental Ca: counter-screen: ATP calcium response change in parental CHO cells; parental CHO-K1, ATP-induced calcium, Fluo-8 fluorescence; inhibition, % at 5.6 µM; actives 0.63% (n = 330,000); AID 463079;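 active = inhibition above that plate's mean sample inhibition plus 3 SD, cut at about 26% in these data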;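 note: 0% = ATP-challenged DMSO wells and 100% = DMSO wells without ATP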
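Test system: untransfected parental CHO cell line. Compound: one dose, 5.6 µM nominal. Detection: intracellular calcium via Fluo-8 no-wash fluorescent dye. Measure: % inhibition. Benchmarks: ATP-challenged DMSO wells low, unchallenged DMSO wells high.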
OX1R antag-1: human HCRTR1 antagonism; inhibition, % at 5 µM; CHO/OX1R cells, Fluo-8 calcium fluorescence, orexin A; actives 0.43% (n = 330,000);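 active = inhibition above its plate's threshold, mean inhibition of all tested compounds on the plate plus 3 SD, cut at about 37% in these data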;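 note: 0% = orexin A challenge wells and 100% = SB-334867-A antagonist wells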
Target sequence (O43613 whole entry, looked up): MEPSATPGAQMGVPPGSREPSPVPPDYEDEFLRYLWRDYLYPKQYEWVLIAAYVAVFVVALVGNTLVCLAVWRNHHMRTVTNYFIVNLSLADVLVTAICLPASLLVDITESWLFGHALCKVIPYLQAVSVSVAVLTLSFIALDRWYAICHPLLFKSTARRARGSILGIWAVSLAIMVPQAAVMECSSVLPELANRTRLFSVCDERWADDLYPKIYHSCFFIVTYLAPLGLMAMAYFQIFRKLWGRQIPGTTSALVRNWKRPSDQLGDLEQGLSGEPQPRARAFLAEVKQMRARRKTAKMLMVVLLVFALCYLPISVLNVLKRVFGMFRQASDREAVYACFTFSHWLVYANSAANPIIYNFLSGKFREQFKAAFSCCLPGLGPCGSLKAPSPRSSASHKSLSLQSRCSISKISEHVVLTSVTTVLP
GPR7 antagonist: antagonists of human GPR7 (neuropeptides B/W receptor 1); P48145; GPR7-expressing cells, fluorescence antagonist assay; inhibition, % at 4.4 µM; actives 1.1% (n = 290,000); in the data active = inhibition above about 16%, passing the limit was not always enough;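 note: cells stimulated with the agonist NPW; 0% = agonist with vehicle and 100% = vehicle without agonist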
TAAR1 ag: human TAAR1 agonism; activation, % at 3 µM; actives 0.99% (n = 360,000); CHO RD-HGA16 TAAR1, Fluo-8 calcium fluorescence; vehicle wells 0%, saturating PEA agonist 100%; Q96RJ0;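 active = activation above the mean activation of all test compounds in the run plus 3 SD, cut at about 38% in these data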
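System: CHO-derived RD-HGA16 cells with stable Gα16 and human TAAR1 / Times: 17-24 h plating, Fluo-8 75 min 37 °C, 30 min RT / Technique: calcium-sensitive Fluo-8 signal, excitation 470-495, emission 515-575 nm / Measure: % activation relative to PEA EC100 response / Benchmarks: DMSO and PEA EC100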
OX1R antag-2: blocks the human orexin 1 receptor. O43613. OX1R-expressing cells, FRET antagonist read-out. inhibition, % at 6.6 µM. actives 1.8% (n = 330,000). AID 485270; in the data active = inhibition mostly above about 38%, no sharp cut-off; inactive = mostly below about 40%;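 note: 0% = agonist challenge alone and 100% = reference antagonist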
TAAR1 antagonist: human TAAR1 antagonism; AID 624466; CHO RD-HGA16 TAAR1, Fluo-8 calcium fluorescence, antagonist; Q96RJ0; inhibition, % at 3 µM; actives 1.5% (n = 360,000);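 active = inhibition above a per-plate cutoff, the mean inhibition of test compounds on that plate plus 3 SD, cut at about 49% in these data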;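 note: 0% = DMSO plus EC80 beta-PEA response and 100% = DMSO alone without agonist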
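Assay system: CHO-derived RD-HGA16 cells stably expressing human TAAR1 plus Gα16. Timing: 140 s kinetic read after compound, 140 s after agonist. Technique: kinetic Fluo-8 calcium fluorescence measurement. Measure: % inhibition of agonist calcium response.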
An asterisk follows results filed as active; . = not tested or not shown.

SMILES	CHO parental Ca	OX1R antag-1	GPR7 antagonist	TAAR1 ag	OX1R antag-2	TAAR1 antagonist
Cn1cccc1/C=N/NC(=O)c1sc2ccccc2c1Cl	-25	5	-13	2	74*	-8
C[C@H](CO)N1C[C@H](C)[C@@H](CN(C)S(C)(=O)=O)OCc2cn(nn2)CCCC1=O	.	.	.	0	.	8
Cn1cnc([N+](=O)[O-])c1S(=O)(=O)Oc1cccc2ccccc12	.	.	.	1	.	26
O=C(CC(NC(=O)OCc1ccccc1)C(=O)OCc1ccccc1)OCc1ccccc1 (stereo unspecified)	.	.	.	3	.	59*
CCCCCCOc1ccc(/C(C)=N/NC2=NCCN2)cc1[N+](=O)[O-]	-2	-6	1	38*	5	0
O=c1oc(-c2ccc([N+](=O)[O-])cc2)nc2ccc(O)cc12	7	-11	-2	4	75*	17
O=C(N[C@@H](Cc1ccccc1)C(=O)OCc1ccccc1)c1nc[nH]c1C(=O)N1CCc2ccccc2C1	30	31	.	7	14	59*
O=C(Oc1cccc(NC2=NS(=O)(=O)c3ccccc32)c1)c1cccnc1	-6	-16	-3	23	12	49*
COc1cc(/C=N/NS(=O)(=O)c2ccc(C)c([N+](=O)[O-])c2)cc([N+](=O)[O-])c1O	-8	2	-10	4	9	-8
Cc1c(C(c2ccc(N(C)C)cc2)c2c(C)n(C)n(-c3ccccc3)c2=O)c(=O)n(-c2ccccc2)n1C	-5	-12	-11	2	71*	-7
Cc1cc(C)cc(NC(=S)/C(=C(\[O-])c2ccc(Cl)cc2Cl)[n+]2ccccc2)c1	-12	-27	16*	-1	6	3
Cc1ccc(CNC(=O)CCCn2c(=O)c3ccccc3n(CC(=O)NC3CCCC3)c2=O)cc1	-3	-34	-3	2	5	6
Cc1cc2c(NCCc3ccccc3)ncnc2s1	64*	49*	18	4	54*	19
COc1ccccc1C(=O)N1CCN(C(=O)[C@H](CCc2ccccc2)NC(=O)[C@H]2O[C@@H](n3cnc4c(N)ncnc43)[C@H](O)[C@@H]2O)CC1	.	.	.	0	.	7
CC(NC(=O)Cn1cnc2c1c(=O)n(C)c(=O)n2C)c1ccccc1 (stereo unspecified)	-7	-12	-10	8	16	-3
CC(=O)c1c(C)oc2ccc(N(C(C)=O)S(=O)(=O)c3cccc4cccnc34)cc12	-18	-9	-5	15	15	59*
Fc1cccc(CCN2CCNC[C@@H]2CC2CCCCC2)c1	-15	-14	.	39*	0	7
CCCCn1c(=O)nc2n(-c3ccc(C)cc3)c3ccccc3cc-2c1=O	-18	-27	9	-1	27	-18
O=C(NC1CCN(Cc2ccccc2)CC1)c1[nH]c(C(F)(F)F)nc1-c1ccccc1	.	.	.	4	.	0
COCCCNC(=O)C[C@H]1C[C@@]2(C(=O)OC)C(=C[C@H](COCc3ccccc3)O[C@@H]2C)N(CCC2=CCCCC2)C1=O	.	.	.	-2	.	-39
Cc1cccc(NC2=C(NC(=O)c3ccccc3)C(=O)c3ccccc3C2=O)c1	-28	-26	6	1	75*	-8
CC1C(=O)N(Cc2ccccc2F)c2ccccc2N1C(=O)c1c(F)cccc1F (stereo unspecified)	62*	27	29	5	15	52*
COc1cccc(C(=O)Nc2nnc(-c3ccccc3)s2)c1OC	9	4	2	4	52*	32
COc1cc(/C=C2\NC(=O)NC2=O)cc(Br)c1OC	-8	0	3	7	-4	1
COc1cc(/C=C(\C#N)c2nc3c(s2)CCCC3)ccc1O	82*	94*	3	.	14	.
SMILES	CHO parental Ca	OX1R antag-1	GPR7 antagonist	TAAR1 ag	OX1R antag-2	TAAR1 antagonist
COc1cccc(CNC23CC4CC(CC(C4)C2)C3)c1OCc1ccccc1	9	-25	39*	14	12	-16
COc1ccc(OC)c(-c2csc(NC(=O)C3COc4ccccc4O3)n2)c1 (stereo unspecified)	-7	-39	-6	0	26	41
COc1ccc(OC)c(NC(=O)c2ccccc2NS(=O)(=O)c2cccc3cccnc23)c1	-9	6	-16	2	64*	-5
Cc1cc(N)n2nc(C)c(-c3ccccc3)c2n1	-12	-9	3	3	63*	3
O=C(CCCC1=NS(=O)(=O)c2ccccc2N1)N1CCN(c2ccccc2)CC1	-22	-3	-17	14	5	15
Cc1ccc2cc(C3C(C#N)=C(N)Oc4c3ccc3cccnc43)c(=O)[nH]c2c1 (stereo unspecified)	-23	-12	-6	.	45*	.
O=[N+]([O-])c1ccc(-c2nnc3n2CCCCC3)cc1	-6	-16	1	1	32*	-14
CC(OC(=O)c1ccc2c(c1)OCO2)C(=O)NC1CCCCC1 (stereo unspecified)	.	.	.	0	.	-25
CCn1c2ccccc2c2cc(NC(=O)COc3ccccc3)ccc21	-35	-20	-12	1	65*	-3
COc1cc(/C=C2\SC(=O)NC2=O)ccc1OCC(=O)N1CCOCC1	-14	16	.	-1	52*	-10
COC(=O)c1ccc2nc(-c3cccc(Br)c3)c(Cc3ccccc3)n2c1	.	.	.	1	.	-7
O=C(Oc1ccc(-c2cn3c(n2)SCC3)cc1)c1ccccc1	15	31	18*	10	13	19
CC(C)(C)CN1CCNC(=O)C1CC(=O)NCCc1cnn(-c2ccccc2)c1 (stereo unspecified)	-20	-28	5	11	25	9
O=C1c2cccc3c([N+](=O)[O-])ccc(c23)C(=O)N1c1ccccn1	17	20	23	1	68*	27
O=C(NN=Cc1cc(Cl)ccc1[N+](=O)[O-])c1cccc2ccccc12	.	.	.	-1	.	11
Cc1ccc(NC(=O)C2(C)CCCN2C)cc1C (stereo unspecified)	.	.	.	1	.	-21
CC1(C(=O)NS(=O)(=O)c2ccccc2Cl)CCN1C(=O)C1(c2ccc(Cl)cc2)CCC1 (stereo unspecified)	.	.	.	3	.	-23
N#CCCN1CCC(N)=NC1=NC#N	.	.	.	4	.	-22
CC(=O)CSc1nc2nccnc2[nH]1	.	.	.	0	.	-4
COc1cccc(O)c1CN1CCC(C(=O)Nc2ccc(Oc3cccnc3)cc2)CC1	0	-10	4	7	20	7
Cc1ccc(NC(=O)CCNS(=O)(=O)c2ccc(Br)cc2)cc1S(=O)(=O)N1CCOCC1	-20	-38	.	3	12	-12
O=C(Cn1cnc2cc([N+](=O)[O-])ccc2c1=O)Nc1ccc(Br)cc1	-10	-13	-4	2	9	8
